ChEMBL document CHEMBL4043227, “Novel xanthone-polyamine conjugates as catalytic inhibitors of human topoisomerase IIα” (Bioorg Med Chem Lett, 2017)
The source made the active and inactive calls. The calls are words filed in the database; no cut-off is given here.

Experiments:
[1] = target: T1, DNA topoisomerase 2-alpha (Homo sapiens, UniProt P11388); test: (§1) Poison activity at recombinant human topoisomerase-2alpha expressed in Saccharomyces cerevisiae JEL1 harboring topoisomerase1 deletion mutant assessed as enzyme-mediated supercoiled pBR322 cleavable complex formation at 2.5 to 100 uM after 6 mins by ethidium bromide staining based agarose gel electrophoresis
Summary of the method: (§2)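 Double-strand DNA cleavage by topo IIα (150 nM) on negatively supercoiled DNA, tested at 2.5, 10, 50 and 100 µM (one compound only up to 10 µM). Linear form III is resolved from forms I and II on ethidium-stained gels. Cleavage is normalised to the no-drug control set to 1, with 100 µM etoposide as reference. SD of 2-3 independent experiments.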
Target sequence in this assay (P11388 whole entry): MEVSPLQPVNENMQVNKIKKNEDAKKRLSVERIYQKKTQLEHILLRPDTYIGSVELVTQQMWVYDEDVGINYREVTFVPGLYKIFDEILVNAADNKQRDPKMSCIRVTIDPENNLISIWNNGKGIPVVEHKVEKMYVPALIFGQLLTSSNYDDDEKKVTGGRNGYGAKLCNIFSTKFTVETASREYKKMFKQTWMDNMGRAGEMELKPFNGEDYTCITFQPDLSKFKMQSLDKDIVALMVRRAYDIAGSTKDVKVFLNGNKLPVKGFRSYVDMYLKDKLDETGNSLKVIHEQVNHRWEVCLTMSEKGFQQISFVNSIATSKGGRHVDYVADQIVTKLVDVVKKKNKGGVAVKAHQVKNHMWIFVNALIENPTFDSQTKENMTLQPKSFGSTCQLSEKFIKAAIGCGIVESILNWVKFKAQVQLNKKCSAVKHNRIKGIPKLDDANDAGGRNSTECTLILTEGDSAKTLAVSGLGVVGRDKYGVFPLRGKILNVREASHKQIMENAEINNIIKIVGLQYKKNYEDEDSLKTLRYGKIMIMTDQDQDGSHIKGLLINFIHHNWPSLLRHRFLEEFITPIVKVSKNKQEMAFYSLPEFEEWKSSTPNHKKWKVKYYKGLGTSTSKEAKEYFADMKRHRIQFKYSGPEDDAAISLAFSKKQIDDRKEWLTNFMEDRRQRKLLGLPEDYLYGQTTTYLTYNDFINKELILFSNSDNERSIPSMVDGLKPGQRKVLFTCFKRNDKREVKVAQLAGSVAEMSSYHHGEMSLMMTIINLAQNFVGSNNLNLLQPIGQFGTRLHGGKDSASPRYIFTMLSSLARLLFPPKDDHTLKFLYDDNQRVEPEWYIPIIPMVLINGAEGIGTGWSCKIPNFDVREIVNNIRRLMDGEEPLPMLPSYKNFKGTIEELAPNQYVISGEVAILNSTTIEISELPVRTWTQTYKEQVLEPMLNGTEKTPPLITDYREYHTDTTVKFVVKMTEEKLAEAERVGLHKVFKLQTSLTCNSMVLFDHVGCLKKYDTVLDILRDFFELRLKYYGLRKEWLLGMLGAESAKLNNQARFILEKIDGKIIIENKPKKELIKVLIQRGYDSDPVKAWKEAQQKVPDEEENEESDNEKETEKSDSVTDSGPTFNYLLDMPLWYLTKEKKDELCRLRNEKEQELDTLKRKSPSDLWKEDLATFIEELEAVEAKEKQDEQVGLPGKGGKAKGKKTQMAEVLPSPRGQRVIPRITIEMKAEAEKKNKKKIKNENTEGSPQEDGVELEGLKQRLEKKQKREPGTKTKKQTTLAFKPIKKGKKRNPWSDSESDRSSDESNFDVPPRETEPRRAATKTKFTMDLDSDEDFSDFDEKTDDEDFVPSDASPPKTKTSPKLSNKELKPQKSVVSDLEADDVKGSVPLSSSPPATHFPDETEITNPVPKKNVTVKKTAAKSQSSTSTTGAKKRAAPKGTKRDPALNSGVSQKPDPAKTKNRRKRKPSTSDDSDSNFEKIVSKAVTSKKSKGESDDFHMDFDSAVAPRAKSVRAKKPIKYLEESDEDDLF

[2] = target: T1, DNA topoisomerase 2-alpha; test: (§3) Inhibition of 3 nM recombinant human topoisomerase-2alpha catalytic activity expressed in Saccharomyces cerevisiae JEL1 harboring topoisomerase1 deletion mutant assessed as reduction in supercoiled pBR322 DNA relaxation after 4 mins by ethidium bromide staining based agarose gel electrophoresis
Summary of the method: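 Topo IIα at 3 nM relaxes negatively supercoiled DNA, with no-enzyme and enzyme-only controls. Supercoiled (form I) and nicked (form II) bands are resolved on gel, and IC50 is estimated from the gels. Gels represent 2-4 independent experiments.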
Target sequence in this assay (P11388 whole entry, looked up, stated change not applied): as the sequence (P11388 whole entry) above

[3] = target: T1, DNA topoisomerase 2-alpha; test: as §1, with “up” for “at 2.5”, “10” for “100”; summary of the method: as §2
Target sequence in this assay (P11388 whole entry): as above

[4] = Solubility of the compound in Tris-HCl at pH 7.9 at 50 to 100 uM; assay type: physicochemical; conditions: buffer, pH 7.9, 100 µM
[5] = target: T1, DNA topoisomerase 2-alpha; test: Ratio of IC50 for recombinant human topoisomerase-2alpha expressed in Saccharomyces cerevisiae JEL1 harboring topoisomerase1 deletion mutant assessed as enzyme-mediated decatenation of kinetoplast DNA to IC50 for recombinant human topoisomerase-2alpha catalytic activity expressed in Saccharomyces cerevisiae JEL1 harboring topoisomerase1 deletion mutant assessed as reduction in supercoiled pBR322 DNA relaxation
Target sequence in this assay (P11388 whole entry): as above

[6] = target: T1, DNA topoisomerase 2-alpha; test: as §1, with “Inhibition of” for “Poison activity at”, “up” for “at 2.5”, “10” for “100”, “in presence of CaCl2” for “after 6 mins”
Summary of the method: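 Cleavage reactions contain CaCl2, which raises baseline topo IIα DNA cleavage about 10- to 15-fold. Enzyme at 150 nM with negatively supercoiled DNA. Xanthones are tested up to 10 µM, with no-enzyme and enzyme-only controls.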
Target sequence in this assay (P11388 whole entry): as above

[7] = target: T1, DNA topoisomerase 2-alpha; test: as §3, with “of 150” for “of 3”, “relaxation at 10 uM” for “relaxation”
Summary of the method: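 Control relaxation run at high enzyme (150 nM topo IIα) to match the cleavage assay. Negatively supercoiled DNA substrate, with no-enzyme and enzyme-only controls, read on gel.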
Target sequence in this assay (P11388 whole entry): as above

[8] = target: T1, DNA topoisomerase 2-alpha; test: as §3, with “of 150” for “of 3”, “in enzyme-mediated relaxed” for “in supercoiled”, “DNA strand passage” for “DNA relaxation”, “after 2” for “after 4”, “mins in presence of APP(NH)P” for “mins”
Summary of the method: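 Topo IIα at 150 nM with relaxed DNA as substrate, ATP replaced by the non-hydrolysable analogue APP(NH)P, so only events up to strand passage are scored. Catenated DNA is read at the gel origin against relaxed DNA bands, with no-enzyme and enzyme-only controls. Gels represent at least 3 independent experiments.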
Target sequence in this assay (P11388 whole entry, looked up, stated change not applied): as the sequence (P11388 whole entry) above

[9] = target: T1, DNA topoisomerase 2-alpha; test: Inhibition of recombinant human topoisomerase-2alpha expressed in Saccharomyces cerevisiae JEL1 harboring topoisomerase1 deletion mutant assessed as reduction in etoposide induced enzyme-mediated DNA cleavage up to 10 uM by ethidium bromide staining based agarose gel electrophoresis
Summary of the method: (§4)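 Competition assay: 5-100 µM xanthone (one compound only up to 10 µM, for solubility) is added with 100 µM etoposide. Enzyme double-strand break levels are expressed relative to etoposide alone, set to 100%. Mean ± SD of 2-3 independent experiments.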
Target sequence in this assay (P11388 whole entry): as above

[10] = target: T1, DNA topoisomerase 2-alpha; test: Inhibition of recombinant human topoisomerase-2alpha expressed in Saccharomyces cerevisiae JEL1 harboring topoisomerase1 deletion mutant assessed as reduction in enzyme-mediated [gamma32P]ATP hydrolysis using relaxed pBR322 DNA as substrate after 8 mins
Target sequence in this assay (P11388 whole entry, looked up, stated change not applied): as the sequence (P11388 whole entry) above

[11] = target: T1, DNA topoisomerase 2-alpha; test: Inhibition of recombinant human topoisomerase-2alpha expressed in Saccharomyces cerevisiae JEL1 harboring topoisomerase1 deletion mutant assessed as reduction in enzyme-mediated [gamma32P]ATP hydrolysis up to 50 uM after 8 mins
[12] = target: T1, DNA topoisomerase 2-alpha; test: Inhibition of recombinant human topoisomerase-2alpha expressed in Saccharomyces cerevisiae JEL1 harboring topoisomerase1 deletion mutant assessed as reduction in etoposide induced enzyme-mediated DNA cleavage up to 100 uM by ethidium bromide staining based agarose gel electrophoresis; summary of the method: as §4
[13] = target: T1, DNA topoisomerase 2-alpha; test: as §3, with “of” for “of 3 nM”, “at 10 uM in presence of spermine” for “after 4 mins”
Summary of the method: (§5)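 Negatively supercoiled plasmid relaxed by 3 nM topoisomerase IIα with polyamine (spermidine or spermine) added. Controls were DNA without enzyme and enzyme without inhibitor. Products resolved on gels with supercoiled (form I) and nicked (form II) markers, then quantified. Error bars are standard error of the mean for 2 independent experiments.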

[14] = target: T1, DNA topoisomerase 2-alpha; test: as §3, with “of” for “of 3 nM”, “at 10 uM in presence of spermidine” for “after 4 mins”; summary of the method: as §5
[15] = target: T1, DNA topoisomerase 2-alpha; test: as §3, with “relaxation at 10 uM” for “relaxation”
Summary of the method: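 Relaxation of negatively supercoiled plasmid by 3 nM topoisomerase IIα was read from gel mobility (supercoiled form I vs nicked form II). Controls were DNA without enzyme and enzyme-treated DNA without compound. Gels are representative of 2-4 independent experiments.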

IC50 [2] [µM]	Ratio IC50 [5]	inhibition [6]	inhibition [7]	SMILES	Activity [1]	other results
100	–	–	–	CCCCNCC(O)COc1cc(O)c2c(=O)c3ccccc3oc2c1 (stereo not given)	inactive	–
> 1000	–	–	–	NCCCCNCCCN [SPERMIDINE]	–	–
> 1000	–	–	–	NCCCNCCCCNCCCN [SPERMINE]	–	–
–	2 to 3	inactive	Active	Cl.Cl.Cl.Cl.NCCCNCCCCNCCCNCC(O)COc1cc(O)c2c(=O)c3ccccc3oc2c1 (stereo not given)	–	Activity [3]: inactive; solubility [4]: Insoluble; IC50 [8]: < 10 µM; inhibition [9]: Active
–	2 to 3	inactive	Active	NCCCCNCCCNCC(O)COc1cc(O)c2c(=O)c3ccccc3oc2c1 (stereo not given)	inactive	IC50 [8]: < 10 µM; IC50 [10]: 10 µM; inhibition [11]: inactive; inhibition [12]: Active
1	2 to 3	inactive	Active	NCCCNCC(O)COc1cc(O)c2c(=O)c3ccccc3oc2c1 (stereo not given)	inactive	inhibition [12]: Active
≥ 100	2 to 3	inactive	inactive	O=c1c2ccccc2oc2cc(O)cc(O)c12	inactive	inhibition [13]: inactive; inhibition [14]: inactive; inhibition [15]: inactive
2.5 to 5	–	–	–	NCCCCNCC(O)COc1cc(O)c2c(=O)c3ccccc3oc2c1 (stereo not given)	inactive	–
